Results on eight molecules are retold here after ChEMBL document CHEMBL2169858, “Design and synthesis of indomethacin analogues that inhibit P-glycoprotein and/or multidrug resistant protein without COX inhibitory activity” (J Med Chem, 2012).

For data set [1], the target named is ATP-dependent translocase ABCB1 (Homo sapiens, UniProt P08183). As to the kind of experiment: Inhibition of human recombinant P-glycoprotein after 40 mins by Pgp-Glo assay. Summed up: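 Recombinant human P-gp membranes were incubated with test compound (dilution series, 0.781–200 μM) and 5 mM MgATP at 37 °C for 40 min. ATP detection buffer was added and luminescence developed at room temperature for 20 min. IC50 was fitted to concentration–luminescence data by nonlinear least squares.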

Data set [2] has as its target T1, Prostaglandin G/H synthase 1 (Ovis aries, UniProt P05979).
T1 sequence (P05979 whole entry): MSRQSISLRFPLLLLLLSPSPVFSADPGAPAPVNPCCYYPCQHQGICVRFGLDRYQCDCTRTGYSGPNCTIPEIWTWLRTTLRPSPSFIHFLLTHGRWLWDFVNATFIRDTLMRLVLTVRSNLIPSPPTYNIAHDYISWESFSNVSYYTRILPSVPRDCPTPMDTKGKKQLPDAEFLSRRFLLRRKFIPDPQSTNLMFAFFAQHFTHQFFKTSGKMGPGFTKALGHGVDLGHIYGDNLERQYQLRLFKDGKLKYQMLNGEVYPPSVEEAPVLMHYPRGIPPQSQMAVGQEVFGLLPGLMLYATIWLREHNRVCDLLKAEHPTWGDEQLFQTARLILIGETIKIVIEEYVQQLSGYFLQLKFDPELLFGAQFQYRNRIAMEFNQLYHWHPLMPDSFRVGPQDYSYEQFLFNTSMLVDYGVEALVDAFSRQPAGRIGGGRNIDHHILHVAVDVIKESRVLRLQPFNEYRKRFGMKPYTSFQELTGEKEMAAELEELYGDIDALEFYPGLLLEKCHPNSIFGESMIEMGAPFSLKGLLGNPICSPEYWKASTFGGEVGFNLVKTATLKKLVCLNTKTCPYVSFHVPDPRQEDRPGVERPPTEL
The experiment in a line: Inhibition of ovine COX1 by colorimetric assay. Summed up:
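Colorimetric ovine COX inhibitor screening kit, run per the supplier's protocol. Each experiment was done at least four times and reported as mean ± SEM.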

In data set [3] the target is Multidrug resistance-associated protein 1 (Homo sapiens, UniProt P33527). As to the kind of experiment: Inhibition of human MRP1 in human T98G cells assessed as potentiation of doxorubicin induced cytotoxicity at 50 uM pre-incubated for 2 hrs before doxorubicin addition and measured 4 days after doxorubicin exposure by MTT assay relative to untreated control. The format is cell-based. Particulars: 96 h. (In general: Formazan colour is commonly taken as a measure of viable cells.)

Another data set has as its system T98G. As to the kind of experiment: Cytotoxicity against human T98G cells assessed as inhibition of cell growth at 1 uM by MTT assay. It is filed as functional. Particulars: read-out: GI; call rule not given here.

“And” between values parts separate entries of the source, which are not always exact repeats. Identical values can stand only once. Bounds are passed on as bounds.

Sequence of Multidrug resistance-associated protein 1 (P33527 whole entry): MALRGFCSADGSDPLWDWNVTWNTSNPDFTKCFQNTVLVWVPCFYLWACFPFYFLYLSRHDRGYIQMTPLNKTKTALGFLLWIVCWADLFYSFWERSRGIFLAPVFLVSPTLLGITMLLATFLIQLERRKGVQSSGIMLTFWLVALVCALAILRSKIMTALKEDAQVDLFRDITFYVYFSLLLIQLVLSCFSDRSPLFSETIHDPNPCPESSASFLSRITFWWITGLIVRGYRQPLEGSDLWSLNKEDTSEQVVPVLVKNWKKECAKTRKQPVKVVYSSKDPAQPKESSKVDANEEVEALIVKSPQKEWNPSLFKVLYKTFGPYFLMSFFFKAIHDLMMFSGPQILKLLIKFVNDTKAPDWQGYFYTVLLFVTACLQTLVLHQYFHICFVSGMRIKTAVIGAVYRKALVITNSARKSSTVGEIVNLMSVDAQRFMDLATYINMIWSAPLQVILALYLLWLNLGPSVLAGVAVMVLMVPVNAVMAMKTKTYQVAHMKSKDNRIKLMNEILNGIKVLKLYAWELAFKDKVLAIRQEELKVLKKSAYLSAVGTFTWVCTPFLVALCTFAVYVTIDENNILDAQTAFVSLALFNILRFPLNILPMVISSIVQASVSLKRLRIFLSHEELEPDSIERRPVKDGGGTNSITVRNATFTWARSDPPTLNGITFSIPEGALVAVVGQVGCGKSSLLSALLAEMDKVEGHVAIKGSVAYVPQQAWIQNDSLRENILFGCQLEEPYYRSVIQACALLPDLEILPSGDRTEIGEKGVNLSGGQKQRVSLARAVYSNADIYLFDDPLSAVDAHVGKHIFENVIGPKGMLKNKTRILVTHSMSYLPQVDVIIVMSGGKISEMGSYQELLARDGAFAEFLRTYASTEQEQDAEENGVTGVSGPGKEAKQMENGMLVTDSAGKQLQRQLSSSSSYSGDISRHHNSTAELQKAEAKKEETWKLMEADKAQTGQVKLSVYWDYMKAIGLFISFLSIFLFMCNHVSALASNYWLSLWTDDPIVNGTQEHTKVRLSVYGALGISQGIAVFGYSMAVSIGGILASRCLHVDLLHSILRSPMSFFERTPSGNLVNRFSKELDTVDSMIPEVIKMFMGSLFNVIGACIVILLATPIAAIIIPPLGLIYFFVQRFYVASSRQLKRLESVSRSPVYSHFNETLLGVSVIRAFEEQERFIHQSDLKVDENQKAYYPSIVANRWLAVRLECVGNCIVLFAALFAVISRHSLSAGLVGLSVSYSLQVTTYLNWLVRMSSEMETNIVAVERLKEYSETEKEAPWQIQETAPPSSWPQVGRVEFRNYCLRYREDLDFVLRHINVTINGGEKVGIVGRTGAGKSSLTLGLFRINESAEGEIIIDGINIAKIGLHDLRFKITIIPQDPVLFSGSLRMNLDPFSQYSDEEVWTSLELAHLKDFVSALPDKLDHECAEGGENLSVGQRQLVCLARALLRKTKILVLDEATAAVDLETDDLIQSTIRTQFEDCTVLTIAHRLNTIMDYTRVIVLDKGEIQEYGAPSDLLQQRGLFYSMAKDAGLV
Sequence of ATP-dependent translocase ABCB1 (P08183 whole entry): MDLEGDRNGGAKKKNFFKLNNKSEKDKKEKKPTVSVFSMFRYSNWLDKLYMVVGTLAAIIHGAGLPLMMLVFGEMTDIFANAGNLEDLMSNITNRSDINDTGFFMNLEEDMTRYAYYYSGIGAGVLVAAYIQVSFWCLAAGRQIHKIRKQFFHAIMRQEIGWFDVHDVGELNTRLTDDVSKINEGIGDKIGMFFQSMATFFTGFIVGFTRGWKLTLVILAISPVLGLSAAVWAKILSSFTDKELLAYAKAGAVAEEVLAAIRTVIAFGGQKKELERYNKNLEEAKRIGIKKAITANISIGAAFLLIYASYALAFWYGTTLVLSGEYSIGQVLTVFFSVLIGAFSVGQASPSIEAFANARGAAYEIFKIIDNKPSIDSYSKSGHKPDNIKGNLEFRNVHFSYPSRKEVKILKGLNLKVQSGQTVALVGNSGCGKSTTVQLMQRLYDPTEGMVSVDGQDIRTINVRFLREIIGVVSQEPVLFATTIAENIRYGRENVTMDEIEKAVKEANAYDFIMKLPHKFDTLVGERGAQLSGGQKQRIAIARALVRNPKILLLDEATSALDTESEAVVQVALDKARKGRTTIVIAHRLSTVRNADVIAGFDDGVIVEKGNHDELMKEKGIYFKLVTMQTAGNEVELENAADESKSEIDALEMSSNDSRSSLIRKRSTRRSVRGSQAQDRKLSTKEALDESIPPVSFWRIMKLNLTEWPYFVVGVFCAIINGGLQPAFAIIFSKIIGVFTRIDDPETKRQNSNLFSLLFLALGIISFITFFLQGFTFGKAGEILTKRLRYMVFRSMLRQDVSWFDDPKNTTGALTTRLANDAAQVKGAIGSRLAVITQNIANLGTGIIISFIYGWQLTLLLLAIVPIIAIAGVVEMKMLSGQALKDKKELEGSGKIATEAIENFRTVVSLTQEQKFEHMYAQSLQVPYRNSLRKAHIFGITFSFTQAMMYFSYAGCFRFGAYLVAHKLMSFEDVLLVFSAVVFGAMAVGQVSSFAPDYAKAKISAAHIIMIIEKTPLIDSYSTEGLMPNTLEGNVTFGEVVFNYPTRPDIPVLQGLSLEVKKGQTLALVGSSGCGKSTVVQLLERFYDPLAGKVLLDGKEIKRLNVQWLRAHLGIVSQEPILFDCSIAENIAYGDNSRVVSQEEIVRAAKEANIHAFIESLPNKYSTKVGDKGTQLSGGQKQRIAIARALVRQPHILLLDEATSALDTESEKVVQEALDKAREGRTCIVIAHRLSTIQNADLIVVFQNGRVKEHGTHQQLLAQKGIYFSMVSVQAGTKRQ

For the molecule `CCc1c(CC(=O)O)c2ccccc2n1C(=O)c1ccc(Cl)cc1`, the IC50 is 20 µM in data set [1] and over 400 µM in data set [2]. For the same molecule, the “inhibition (INH)” value in data set [3] is recorded as “Active”.

For `COc1ccc2c(c1)c(CC(=O)O)c(C)n2C(=O)c1ccc(Cl)cc1` [INDOMETHACIN], in data set [1], the IC50 was 32 µM and 28 µM.

For `Cc1c(CC(=O)O)c2ccccc2n1C(=O)c1ccc(Cl)cc1`, the IC50 is 20 µM in data set [1] and 0.01 µM in data set [2].

In the case of `O=C(O)Cc1c(-c2ccccc2)n(C(=O)c2ccc(Cl)cc2)c2ccccc12`, the 50% inhibitory concentration (IC50) is 18 µM in data set [1] and over 400 µM in data set [2]. In data set [3], the “inhibition (INH)” value is listed as “Active”.

As for `COc1ccc2c(CC(=O)O)c(C)n(C(=O)c3ccc(Cl)cc3)c2c1`, the figures for the half-maximal inhibitory concentration (IC50) in data set [1] and in data set [2] were 9.8 µM and over 200 µM, respectively.

For the molecule `COc1cccc2c1C(=O)c1c(O)c3c(c(O)c1C2=O)C[C@@](O)(C(=O)CO)C[C@@H]3O[C@H]1C[C@H](N)[C@H](O)[C@H](C)O1` [DOXORUBICIN], the inhibition of growth at 1 µM in the data set with T98G was 40%.

On to `COc1cccc2c(CC(=O)O)c(C)n(C(=O)c3ccc(Cl)cc3)c12`, for which the IC50 in data set [1] was 15 µM; in data set [2] it was over 400 µM. Further, the “inhibition (INH)” value in data set [3] is given as “Active”.

As to `CCc1cccc2c(CC(=O)O)cn(C(=O)c3ccc(Cl)cc3)c12`, the concentration for half-maximal inhibition (IC50) in data set [1] is 17 µM; in data set [2], over 400 µM. In addition, the “inhibition (INH)” value in data set [3] is reported as “Not Active”.

A word on the IC50: it is the point on the concentration scale where inhibition reaches its midpoint.
